Measurements from publication PMC4874899 (Cell chemical biology, 2016).

Columns and labels:
[1] = system: mEmerald-TGOLN2 transport; test: Retrograde transport of the TGN marker mEmerald-TGOLN2; assay type: cell-based; settings: retro-2 20 µM
cells [2] = test: Cytosolic penetration / endosomal escape by fluorescence microscopy; assay type: cell-based; settings: retro-2 20 µM, 30 min prior to dfTAT (3 µM, 1 h)
Procedure, shortened: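 Cells at 80–90% confluency (48 h) pretreated 30 min with 20 µM retro-2, then 3 µM dfTAT for 1 h at 37 °C in serum-free L-15. Washed with heparin-containing L-15 (1 mg/mL); SYTOX (5 µM) stained cells excluded. Imaged at 37 °C; % nucleoli-positive cells of bright-field total, >500 cells per experiment, triplicates; t-test.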

[3] = system: L.E. LUVs (77:19:4 BMP:PC:PE); settings: monomeric TAT; ref Yang et al., 2010; cited from earlier work
cells [4] = settings: ref Gao et al., 2009; Gillmeister et al., 2011; Lee et al., 2010; cited from earlier work

Compound | inhibition of transport of TGN marker mEmerald-TGOLN2 [1] | effect on dfTAT-mediated endosomal escape (cells [2]) | effect on BMP-containing liposomes [3] | escape from the endocytic pathway (cells [4])
Cc1ccc(C=Nc2ccccc2C(=O)Nc2ccccc2)s1 [retro-2] | capable of inhibiting the transport | had no effect on dfTAT-mediated escape | – | –
RKKRRQRRR [TAT] | – | – | leaky fusion | only at a very low efficiency
